# PubChem BioAssay AID463143 (The Scripps Research Institute Molecular Screening Center, 2010)
# Active and inactive are the calls of the source.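 Rule for the calls: active = fold change in liver X receptor activation above 2; inactive = the rest.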
# Molecular target: Oxysterols receptor LXR-beta (Homo sapiens) (UniProt P55055)
# Test: LXR activators, GAL4 reporter, late-stage follow-up, selectivity assay for RORA inverse agonist project, cell-based, luminescence, single concentration, powder samples (AID 463143)
# Settings: HEK293T GAL4-LXR LBD luciferase reporter, 18-24 h; at 10 µM; hits give high values
# In short: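 assay system = HEK293T GAL4-LXR LBD luciferase reporter cells | compound = single nominal dose of 10 µM per compound | evaluation = fold change versus DMSO vehicle | signal = luminescence | repeats = six replicate runs, averaged | schedule = 20 h compound exposure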
# Chain of Oxysterols receptor LXR-beta (Homo sapiens) (P55055 whole entry, looked up, the tested form may be a part): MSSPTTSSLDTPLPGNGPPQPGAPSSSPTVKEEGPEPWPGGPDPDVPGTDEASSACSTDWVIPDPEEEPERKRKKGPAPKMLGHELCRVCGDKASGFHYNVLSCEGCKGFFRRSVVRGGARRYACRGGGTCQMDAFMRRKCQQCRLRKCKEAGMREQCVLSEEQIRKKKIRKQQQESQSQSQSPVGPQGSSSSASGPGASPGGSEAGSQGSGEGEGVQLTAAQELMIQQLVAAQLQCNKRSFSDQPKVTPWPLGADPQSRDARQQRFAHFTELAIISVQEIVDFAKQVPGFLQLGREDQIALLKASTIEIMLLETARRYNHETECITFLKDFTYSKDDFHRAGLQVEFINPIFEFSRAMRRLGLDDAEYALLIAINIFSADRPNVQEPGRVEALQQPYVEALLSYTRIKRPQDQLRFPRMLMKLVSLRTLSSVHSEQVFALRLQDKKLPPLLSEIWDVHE
row,SMILES,fold change
1,O=C(Nc1ccc(C(O)(C(F)(F)F)C(F)(F)F)cc1)c1ccc(F)cc1Cl,1.04 (inactive)
2,O=C(Nc1ccc(C(O)(C(F)(F)F)C(F)(F)F)cc1)c1ccc(F)cc1F,1.39 (inactive)
3,O=S(=O)(Nc1ccc(C(O)(C(F)(F)F)C(F)(F)F)cc1)c1cccs1,1.39 (inactive)
4,O=C(Nc1ccc(C(O)(C(F)(F)F)C(F)(F)F)cc1)c1ccccc1C(F)(F)F,0.958 (inactive)
5,O=C(Nc1ccc(C(O)(C(F)(F)F)C(F)(F)F)cc1)c1ccc(Cl)cc1,1.15 (inactive)
6,O=C(Nc1ccc(C(O)(C(F)(F)F)C(F)(F)F)cc1)c1c(F)cccc1F,0.937 (inactive)
